Experimental findings from ChEMBL document CHEMBL3751842, “Novel triazolothiadiazines act as potent anticancer agents in liver cancer cells through Akt and ASK-1 proteins” (Bioorg Med Chem, 2016) are described below.

For data set [1], the target named is T1, Mitogen-activated protein kinase kinase kinase 5 (Homo sapiens) (UniProt Q99683).
T1 sequence (whole entry): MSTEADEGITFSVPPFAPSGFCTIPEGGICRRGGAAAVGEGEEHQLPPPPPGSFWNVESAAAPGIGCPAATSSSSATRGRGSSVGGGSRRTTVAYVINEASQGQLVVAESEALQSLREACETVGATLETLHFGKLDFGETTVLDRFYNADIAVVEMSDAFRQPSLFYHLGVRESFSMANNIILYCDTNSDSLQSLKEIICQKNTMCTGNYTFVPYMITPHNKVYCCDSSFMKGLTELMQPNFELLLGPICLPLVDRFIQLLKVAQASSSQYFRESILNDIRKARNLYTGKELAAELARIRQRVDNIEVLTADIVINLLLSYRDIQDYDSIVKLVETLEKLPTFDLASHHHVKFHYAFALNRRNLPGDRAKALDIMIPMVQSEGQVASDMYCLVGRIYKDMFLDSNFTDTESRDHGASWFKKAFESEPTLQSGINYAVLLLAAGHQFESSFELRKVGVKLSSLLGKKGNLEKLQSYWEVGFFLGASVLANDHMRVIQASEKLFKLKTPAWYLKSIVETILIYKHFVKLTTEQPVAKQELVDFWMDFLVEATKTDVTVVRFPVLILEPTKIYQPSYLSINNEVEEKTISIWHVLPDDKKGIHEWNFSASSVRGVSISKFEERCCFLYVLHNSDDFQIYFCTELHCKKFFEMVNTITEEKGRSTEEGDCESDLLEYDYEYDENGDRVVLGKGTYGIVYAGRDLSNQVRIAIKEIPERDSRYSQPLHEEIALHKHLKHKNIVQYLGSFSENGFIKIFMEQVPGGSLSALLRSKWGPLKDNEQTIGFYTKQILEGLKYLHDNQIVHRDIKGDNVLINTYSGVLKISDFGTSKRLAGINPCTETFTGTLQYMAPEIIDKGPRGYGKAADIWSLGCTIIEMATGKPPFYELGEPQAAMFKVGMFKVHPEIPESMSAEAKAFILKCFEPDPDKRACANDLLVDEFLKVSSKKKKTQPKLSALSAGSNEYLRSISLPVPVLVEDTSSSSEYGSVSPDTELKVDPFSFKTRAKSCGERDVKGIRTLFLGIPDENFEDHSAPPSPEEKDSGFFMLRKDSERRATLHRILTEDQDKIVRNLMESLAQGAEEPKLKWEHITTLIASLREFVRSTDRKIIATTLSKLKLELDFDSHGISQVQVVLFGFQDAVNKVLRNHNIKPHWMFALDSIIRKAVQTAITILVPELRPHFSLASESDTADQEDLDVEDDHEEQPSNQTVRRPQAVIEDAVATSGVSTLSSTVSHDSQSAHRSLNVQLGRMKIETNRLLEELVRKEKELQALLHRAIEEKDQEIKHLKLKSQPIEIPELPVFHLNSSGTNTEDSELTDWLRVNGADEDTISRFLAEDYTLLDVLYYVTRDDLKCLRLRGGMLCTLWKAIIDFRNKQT
Put plainly: Activation of ASK1 in human Mahlavu cells assessed as SAPK/JNK phosphorylation after 24 to 48 hrs by Western blot analysis. The data set is classed as cell-based. The procedure, abridged: (§1)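 Cells were exposed to compound or DMSO control for 24 or 48 h. Lysates were loaded at […] protein per lane and immunoblotted with antibodies diluted 1:100 to 1:500 in 5% BSA-TBS-T. Targets were p-Akt (Ser473), Akt, p-GSK3-α/β (Ser21/9), GSK3-α/β, SAPK/JNK, p-SAPK/JNK (Thr183/Tyr185), PARP, p-β-catenin, β-catenin, cyclin D1, p-ASK1 (S83) and p-ASK1 (S966). Actin served as the loading control.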

The test system of data set [2] is Huh-7. Put plainly: Induction of apoptosis in human HuH7 cells assessed as nuclear condensation at 10 uM after 48 hrs by Hoechst 33258 staining-based immunofluorescence microscopy. The data set is classed as functional, cell-based. The procedure, abridged: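 Cells on coverslips were incubated overnight, then treated with 10 µM compound or DMSO for 48 h. They were washed in ice-cold PBS, fixed in cold methanol for 10 min, and stained with 1 µg/mL Hoechst 33258 for 5 min in the dark. Nuclei were examined by fluorescence microscopy with a 40x objective.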

For data set [3], the target named is T1, Mitogen-activated protein kinase kinase kinase 5 (Homo sapiens). Put plainly: Activation of ASK1 in human Mahlavu cells assessed as Ser966 phosphorylation after 24 to 48 hrs by Western blot analysis. The data set is classed as cell-based. In outline:
as §1
Background: Immunoblotting shows a protein as a band on a membrane.

Data set [4] has the same target. As to the kind of experiment: Activation of ASK1 in human Mahlavu cells assessed as Ser83 phosphorylation after 24 to 48 hrs by Western blot analysis. The data set is classed as cell-based. In outline: as §1
Data set [5] concerns Huh-7. As to the kind of experiment: Induction of apoptosis in human HuH7 cells assessed as decrease in cyclin D1 level after 24 to 48 hrs by Western blot analysis. The data set is classed as functional, cell-based. The procedure, abridged: as §1
The target in data set [6] is RAC-alpha serine/threonine-protein kinase (Homo sapiens) (UniProt P31749). As to the kind of experiment: Inhibition of Akt phosphorylation in human Mahlavu cells after 24 to 48 hrs by Western blot analysis. The data set is classed as cell-based. The procedure, abridged: as §1
Another data set relates to Mahlavu. Put plainly: Induction of oxidative stress in human Mahlavu cells assessed as ROS accumulation at 10 uM after 48 hrs by flow cytometry analysis. The data set is classed as functional, cell-based. In outline:
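Huh7 and Mahlavu cells were treated after 24 h with 10 µM compound or DMSO for 48 h. Cells were then trypsinized and processed with a MUSE oxidative stress kit for flow cytometric counting of ROS-positive cells. Cells grown in selenium-deficient serum-free medium served as the positive control.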
For orientation: In flow cytometry, cells or beads pass a laser one at a time.

Data set [7] is described as follows: Cytotoxicity against human HuH7 cells assessed as growth inhibition after 72 hrs by sulforhodamine B assay. The data set is classed as functional, cell-based, Huh-7. As to conditions: Homo sapiens, Huh-7, 72 h; read-out: IC50. In outline:
(§2)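 Cells were grown at 37°C, 5% CO2 in DMEM with 10% FBS. They were seeded at 1000–3000 cells/well, grown 24 h, then exposed to compound at 2.5–40 µM for 72 h. Cells were fixed in 10% TCA for 1 h at 4°C, stained with 0.4% SRB in 1% acetic acid for 10 min, and the dye solubilized in 10 mM Tris. Absorbance was read at 515 nm; runs were in triplicate; IC50 was calculated, with fits of R2 0.8–1 accepted.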

The nature of data set [8]: Cytotoxicity against human Hep3B cells assessed as growth inhibition after 72 hrs by sulforhodamine B assay. The data set is classed as functional, cell-based, Hep 3B2. As to conditions: Homo sapiens, Hep3B, 72 h; read-out: IC50. In outline:
as §2
In general terms: The SRB assay estimates cell density from bound dye.

Data set [9] in a line: Effect on un-phosphorylated beta-catenin level in human HuH7 cells after 24 to 48 hrs by Western blot analysis. To be noted: huh-7. The data set is classed as ADME, cell-based. The procedure, abridged:
as §1

What is called IC50 is the point on the concentration scale where inhibition reaches its midpoint.

Activity calls are given as the source filed them. The rule behind the calls is not given here.

RAC-alpha serine/threonine-protein kinase (Homo sapiens), sequence (P31749 whole entry): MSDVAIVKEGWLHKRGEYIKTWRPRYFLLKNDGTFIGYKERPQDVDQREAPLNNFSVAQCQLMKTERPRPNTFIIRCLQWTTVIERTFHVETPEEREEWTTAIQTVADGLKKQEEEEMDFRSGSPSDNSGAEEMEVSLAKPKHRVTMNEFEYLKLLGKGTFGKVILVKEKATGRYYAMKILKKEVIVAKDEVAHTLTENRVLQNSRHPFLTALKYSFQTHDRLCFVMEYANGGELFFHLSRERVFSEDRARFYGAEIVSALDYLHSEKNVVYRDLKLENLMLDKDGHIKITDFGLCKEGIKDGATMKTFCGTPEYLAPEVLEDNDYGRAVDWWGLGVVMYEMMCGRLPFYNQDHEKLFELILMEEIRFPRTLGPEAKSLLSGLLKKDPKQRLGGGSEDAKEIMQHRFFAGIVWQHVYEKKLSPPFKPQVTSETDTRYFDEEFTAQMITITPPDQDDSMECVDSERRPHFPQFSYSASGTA

Consider `Cc1ccc(C2=Nn3c(nnc3C(C)c3ccc(CC(C)C)cc3)SC2)cc1` (stereo not given), for which the result (in data set [1]; in the data set with Huh-7 [2]; in data set [3]; in [4]; with Huh-7 [5]; with Mahlavu) was Active. Also, the inhibition result in data set [6] was “Active”. For the same compound, the IC50 in [7] was found to be 5 µM; in [8] it was 5.3 µM. For the same compound, the Activity entry in data set [9] was “Non-toxic”.
As to `COc1ccc(C2=Nn3c(nnc3C(C)c3ccc(CC(C)C)cc3)SC2)cc1` (stereo not given), the result (in data set [1]; in the data set with Huh-7 [2]; in data set [3]; in data set [4]; in the data set with Huh-7 [5]; in the data set with Mahlavu) was Active. The inhibition result in data set [6] was “Active”. Moreover, the results for the IC50 in data set [7] and in [8] were 3.7 µM and 6.5 µM, respectively. The Activity entry in data set [9] is on record as “Non-toxic”.
